ChEMBL document CHEMBL1687923, “Discovery of N-hydroxyindole-based inhibitors of human lactate dehydrogenase isoform A (LDH-A) as starvation agents against cancer cells” (J Med Chem, 2011)
Calls of active or inactive are those of the source. The rule behind the calls is not given here.

Legend:
[1] = molecular target: T1, L-lactate dehydrogenase A chain (Homo sapiens, UniProt P00338); assay: Inhibition of human LDH-A using pyruvate as substrate and NADH as cofactor at 125 uM after 5 mins by calorimetric assay relative to control
[2] = molecular target: L-lactate dehydrogenase B chain (Homo sapiens) (UniProt P07195); assay: Inhibition of human LDH-B using pyruvate as substrate and NADH as cofactor at 125 uM after 5 mins by calorimetric assay relative to control
In short: (§1)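 Purified human LDH1 (LDH-B4), run as for LDH-A but only under pyruvate saturation (2 mM sodium pyruvate) with 25 µM NADH. Test compound at 125 µM, 37 °C, phosphate buffer. Activity is the A340 decrease from NADH consumption, read every 30 s for 5 min. Percent inhibition is relative to control, as mean ± SD of two or more independent experiments. Detection limit is 3%.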

MSTO-211H = assay: Cytotoxicity against human MSTO-211H cells after 48 hrs by sulforhodamine B assay; assay type: functional, cell-based
In short: (§2)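 Cells grown in RPMI 1640 with 10% FCS, 2 mM glutamine and penicillin/streptomycin, at 37 °C in 5% CO2 under normoxia. Compounds (10 mM DMSO stocks) are added on day 1 after plating at 1–100 µM, in triplicate, for 48 h. DMSO 0.25% v/v serves as control. Cells are TCA-fixed, stained with SRB and read at 492 nm. Growth is calculated relative to T0 and control. IC50 reported as mean ± SD from at least two experiments.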

NCI-H28 = assay: Cytotoxicity against human NCI-H28 cells after 48 hrs by sulforhodamine B assay; assay type: functional, cell-based; conditions: NCI-H28, 48 h; in short: as §2
[3] = molecular target: L-lactate dehydrogenase B chain (Homo sapiens) (UniProt P07195); assay: Inhibition of human LDH-B using saturating concentration of pyruvate and NADH as cofactor after 5 mins by calorimetric assay relative to control; in short: as §1
[4] = molecular target: T1, L-lactate dehydrogenase A chain; assay: Competitive inhibition of human LDH-A using NADH as substrate after 5 mins by calorimetric assay relative to control
In short: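 Ki values from Lineweaver-Burk double-reciprocal plots. Enzyme is purified human LDH5 (LDH-A4), 0.005 units, in 100 mM sodium phosphate pH 7.4 at 37 °C. Pyruvate is held saturating at 2 mM while NADH is varied from 12.5 to 150 µM. Inhibitor is at 25–100 µM. NADH oxidation is read as A340 every 30 s for 5 min, in triplicate.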

[5] = molecular target: T1, L-lactate dehydrogenase A chain; assay: Competitive inhibition of human LDH-A using pyruvate as substrate after 5 mins by calorimetric assay relative to control
In short: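 Ki values from Lineweaver-Burk double-reciprocal plots. Enzyme is purified human LDH5 (LDH-A4), 0.005 units, in 100 mM sodium phosphate pH 7.4 at 37 °C. NADH is held saturating at 200 µM while sodium pyruvate is varied from 25 µM to 1 mM. Inhibitor is at 25–100 µM. A340 decrease is read every 30 s for 5 min, in triplicate.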

[6] = Cytotoxicity against human ADDP cells after 48 hrs by sulforhodamine B assay; assay type: functional, cell-based; in short: as §2
A2780 = assay: Cytotoxicity against human A2780 cells after 48 hrs by sulforhodamine B assay; assay type: functional, cell-based; conditions: A2780, 48 h; in short: as §2
NCI-H630 [7] = assay: Cytotoxicity against human NCI-H630 cells after 48 hrs by sulforhodamine B assay; assay type: functional, cell-based; conditions: NCI-H630, 48 h; in short: as §2
NCI-H2452 = assay: Cytotoxicity against human NCI-H2452 cells after 48 hrs by sulforhodamine B assay; assay type: functional, cell-based; conditions: NCI-H2452, 48 h; in short: as §2
NCI-H2052 = assay: Cytotoxicity against human NCI-H2052 cells after 48 hrs by sulforhodamine B assay; assay type: functional, cell-based; conditions: NCI-H2052, 48 h; in short: as §2
[8] = Cytotoxicity against human LPc006 cells after 48 hrs by sulforhodamine B assay; assay type: functional, cell-based; conditions: LPc006, 48 h; in short: as §2
[9] = Cytotoxicity against human LPc028 cells after 48 hrs by sulforhodamine B assay; assay type: functional, cell-based; conditions: LPc028, 48 h; in short: as §2
[10] = Cytotoxicity against human LPc067 cells after 48 hrs by sulforhodamine B assay; assay type: functional, cell-based; conditions: LPc067, 48 h; in short: as §2
[11] = Cytotoxicity against immortalized human HPNE cells expressing human TERT after 48 hrs by sulforhodamine B assay; assay type: functional, cell-based; in short: as §2
HS27 = assay: Cytotoxicity against immortalized human HS27 cells after 48 hrs by sulforhodamine B assay; assay type: functional, cell-based; conditions: HS27, 48 h; in short: as §2
[12] = Cytotoxicity against human LPc006 cells grown in hypoxic condition after 48 hrs by sulforhodamine B assay relative to normoxygenated cells; assay type: functional, cell-based; conditions: LPc006, 48 h
In short: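 LPC006 primary pancreatic cancer cells are treated with compounds at 1–100 µM for 48 h under hypoxia (1% O2, 5% CO2, 94% N2, 37 °C). Read-out is the SRB assay at 492 nm with growth calculated relative to T0 and control. IC50 is the mean ± SE of three independent experiments and is compared with normoxic cells by Student's t-test.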

ADDP = assay: Effect on cell cycle distribution in human ADDP cells assessed as DNA content after 24 hrs by flow cytometry; assay type: functional, cell-based
In short: (§3)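 Cells are trypsinized, pelleted and stained with cold propidium iodide buffer for 30 min on ice. DNA content is measured by flow cytometry (10 000 cells/sample) to give G0/G1, S and G2/M fractions and the sub-G1 population. Results are mean ± SE of three experiments, analyzed by t-test or ANOVA.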

NCI-H630 [13] = assay: Effect on cell cycle distribution in human NCI-H630 cells assessed as DNA content after 24 hrs by flow cytometry; assay type: functional, cell-based; in short: as §3
ADDP cell line = assay: Induction of apoptosis in human ADDP cells assessed as appearance of sub-G1 cell subpopulation at compound IC50 after 24 hrs by flow cytometry; assay type: functional, cell-based; in short: as §3
NCI-H630 [14] = assay: Induction of apoptosis in human NCI-H630 cells assessed as appearance of sub-G1 cell subpopulation at compound IC50 after 24 hrs by flow cytometry; assay type: functional, cell-based; in short: as §3
HeLa [15] = assay: Reduction in lactate production in perfused human HeLa cells assessed as lactate to glucose ratio at 500 uM after 12 hrs by NMR spectroscopy using D-[1,6-13C2]glucose as substrate relative to control; assay type: functional
In short: (§4)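 HeLa cells are grown in RPMI-1640 with 10% FBS to 80% confluency, then washed for 15 min in glucose-free DMEM. Medium is replaced with DMEM containing 10 mM D-[1,6-13C2]glucose. Compound is added from 100× DMSO stocks (1% DMSO final), with vehicle controls, at 37 °C under normoxia. Medium is sampled at 6 and 12 h. 13C NMR gives the lactate-C3 (20.28 ppm) to glucose-C6 (60.95 ppm) peak-area ratio.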

HeLa [16] = assay: Reduction in lactate production in perfused human HeLa cells at 400 uM after 12 hrs by NMR spectroscopy using D-[1,6-13C2]glucose as substrate; assay type: functional; parameters: scale not given: the % may be the effect or the level left; in short: as §4
HeLa [17] = assay: Reduction in lactate production in perfused human HeLa cells at < 400 uM after 12 hrs by NMR spectroscopy using D-[1,6-13C2]glucose as substrate; assay type: functional, cell-based; in short: as §4

L-lactate dehydrogenase B chain (Homo sapiens), sequence (P07195 2-334 limits assumed): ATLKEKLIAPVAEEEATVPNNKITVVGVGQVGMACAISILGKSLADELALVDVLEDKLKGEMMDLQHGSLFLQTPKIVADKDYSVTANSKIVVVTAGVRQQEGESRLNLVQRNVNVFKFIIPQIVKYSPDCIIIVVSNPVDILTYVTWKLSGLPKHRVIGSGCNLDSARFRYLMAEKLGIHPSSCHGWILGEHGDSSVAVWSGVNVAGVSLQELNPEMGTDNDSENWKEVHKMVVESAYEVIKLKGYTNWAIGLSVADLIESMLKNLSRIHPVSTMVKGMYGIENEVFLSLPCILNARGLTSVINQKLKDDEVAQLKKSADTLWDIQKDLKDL

Row | inhibition [1] | inhibition [2] | inhibition [3] | Ki [4] | Ki [5] | Compound | IC50 (MSTO-211H) | IC50 (NCI-H28) | IC50 [6] | IC50 (A2780) | IC50 (NCI-H630 [7]) | IC50 (NCI-H2452) | IC50 (NCI-H2052) | IC50 [8] | IC50 [9] | IC50 [10] | IC50 [11] | IC50 (HS27) | IC50 [12] | Activity (ADDP) | Activity (NCI-H630 [13]) | other results
1 | inactive | inactive | – | – | – | COn1c(C(=O)O)cc2ccc(-c3ccccc3)cc21 | – | – | – | – | – | – | – | – | – | – | – | – | – | – | – | –
2 | 4% | 8% | – | – | – | COC(=O)c1cc2ccc(-c3ccccc3)cc2n1O | – | – | – | – | – | – | – | – | – | – | – | – | – | – | – | –
3 | 99% | – | < 3% | 10.4 µM | 15.7 µM | O=C(O)c1cc2cc(-c3ccccc3)ccc2n1O | 2.5 µM | 5.8 µM | 14.6 µM | 13.7 µM | 17.7 µM | 45.3 µM | 62.4 µM | 14.3 µM | 48.8 µM | 20.9 µM | > 100 µM | > 100 µM | 0.1 µM | Dose-dependent effect | Dose-dependent effect | Activity (ADDP cell line): Active; Activity (NCI-H630 [14]): Active
4 | 87% | 11% | 11% | 8.9 µM | 4.7 µM | O=C(O)c1cc2c(C(F)(F)F)cc(-c3ccccc3)cc2n1O | 10.6 µM | 11.4 µM | 17 µM | 10.8 µM | 31.5 µM | 90.2 µM | 73.2 µM | 16.3 µM | 41.2 µM | 13.5 µM | > 100 µM | > 100 µM | 0.9 µM | Dose-dependent effect | Dose-dependent effect | Ratio (HeLa [15]): < 0.01; Activity (HeLa [16]): 20%; Activity (HeLa [17]): inactive; Activity (ADDP cell line): Active; Activity (NCI-H630 [14]): Active
5 | 84% | – | < 3% | 19.8 µM | 35.4 µM | O=C(O)c1cc2ccc(-c3ccccc3)cc2n1O | 2.4 µM | 7.8 µM | 16.3 µM | 10.1 µM | 15.1 µM | 21.3 µM | 50.5 µM | 15.7 µM | 32.3 µM | 18.2 µM | > 100 µM | > 100 µM | 0.36 µM | Dose-dependent effect | Dose-dependent effect | Ratio (HeLa [15]): 0.12; Activity (ADDP cell line): Active; Activity (NCI-H630 [14]): Active
6 | 32% | – | – | – | – | O=C(O)c1cc2c(Br)cccc2n1O | – | – | – | – | – | – | – | – | – | – | – | – | – | – | – | –
7 | 11% | – | – | – | – | O=C(O)c1cc2ccc(-c3nn[nH]n3)cc2n1O | – | – | – | – | – | – | – | – | – | – | – | – | – | – | – | –
8 | Active | Active | – | – | – | O=C(O)c1cc2cc(-c3ccccc3)ccc2[nH]1 | – | – | – | – | – | – | – | – | – | – | – | – | – | – | – | –
